Assay results of several laboratories.
Compare with care: the assays were run in different laboratories.
Cell line: Jurkat
Observed: cell growth or viability

SMILES	test	conditions	IC50
CCCCCCCCC1=CC2C=CC=CC1C2C1CCCCC1=O (stereo not drawn)	flow cytometry	–	79 nM
COc1ccc(/C=C\c2cc(OC)c(OC)c(OC)c2)cc1O	–	–	5 nM
COc1cccc2c1C(=O)c1c(O)c3c(c(O)c1C2=O)C[C@@](O)(C(=O)CO)C[C@@H]3O[C@H]1C[C@H](N)[C@H](O)[C@H](C)O1	MTT	48 h	2.5 µg/mL
CC[C@]1(O)C[C@H]2CN(CCc3c([nH]c4ccccc34)[C@@](C(=O)OC)(c3cc4c(cc3OC)N(C=O)[C@H]3[C@@](O)(C(=O)OC)[C@H](OC(C)=O)[C@]5(CC)C=CCN6CC[C@]43[C@@H]65)C2)C1	MTT	–	1.1 nM
COCCOCOc1ccc(C(=O)/C=C/c2ccc(C(=O)O)cc2)cc1C12CC3CC(CC(C3)C1)C2	ATP luminescence	24 h	1800 nM
CCCON(Cc1ccc(C(=O)NO)cc1)C(=O)Nc1ccccc1	ATP luminescence	72 h	7090 nM
O=C1CCCCC1C1C2C=CC=CC1C(C1CC1)=C2 (stereo not drawn)	flow cytometry	–	39 nM
COc1cc(/C=C/C(=O)CC(=O)/C=C/c2ccc(O)c(OC)c2)ccc1O	MTT	48 h	28.9 µg/mL
CC(=O)O[C@H](C)C(=O)CCCCCCC(=O)Nc1ccccc1	thymidine uptake	–	> 100000 nM
COCCOCOc1cc(O)c(-c2cc(-c3ccc(C(=O)O)cc3)no2)cc1C12CC3CC(CC(C3)C1)C2	ATP luminescence	24 h	1950 nM
C[C@@H](O)C(=O)CCCCCCC(=O)Nc1ccccc1	thymidine uptake	–	92000 nM
CCCCCC/C=C1\CC2C=CC=CC1C2C1CCCCC1=O (stereo not drawn)	flow cytometry	–	29 nM
CC(=O)O[C@H]1C(=O)[C@@]2(C)[C@H]([C@H](OC(=O)c3ccccc3)[C@]3(O)C[C@H](OC(=O)[C@H](O)[C@@H](NC(=O)c4ccccc4)c4ccccc4)C(C)=C1C3(C)C)[C@]1(OC(C)=O)CO[C@@H]1C[C@@H]2O	–	72 h	2.8 nM
O=C1CCCCC1C1C2C=CC=CC1/C(=C/Cc1ccccc1)C2 (stereo not drawn)	flow cytometry	–	61 nM
CCCCN(Cc1ccc(C(=O)NO)cc1)C(=O)Nc1ccccc1	ATP luminescence	72 h	7410 nM
